ChEMBL document CHEMBL3085690, “Naturally occurring antimicrobial peptide OH-CATH30 selectively regulates the innate immune response to protect against sepsis” (J Med Chem, 2013)
Calls of active or inactive are those of the source. The calls are words filed in the database; no cut-off is given here.

Molecular target: Transcription factor p65 (Mus musculus) (UniProt Q04207)
Experiment: Activation of NFkappaB p65 in mouse BMDM assessed as phosphorylation at 10 ug/ml after 15 to 30 mins by Western blotting
Summary of the method: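 BMDMs came from mouse bone marrow cultured in RPMI 1640 with 10% FCS and 20% L929-conditioned medium. After treatment, lysates were run on 10% SDS−PAGE, transferred to PVDF, blocked with 5% BSA, and probed for phospho-p65. Detection used an HRP anti-rabbit IgG secondary and chemiluminescence.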

Chain of Transcription factor p65 (Mus musculus) (Q04207 whole entry): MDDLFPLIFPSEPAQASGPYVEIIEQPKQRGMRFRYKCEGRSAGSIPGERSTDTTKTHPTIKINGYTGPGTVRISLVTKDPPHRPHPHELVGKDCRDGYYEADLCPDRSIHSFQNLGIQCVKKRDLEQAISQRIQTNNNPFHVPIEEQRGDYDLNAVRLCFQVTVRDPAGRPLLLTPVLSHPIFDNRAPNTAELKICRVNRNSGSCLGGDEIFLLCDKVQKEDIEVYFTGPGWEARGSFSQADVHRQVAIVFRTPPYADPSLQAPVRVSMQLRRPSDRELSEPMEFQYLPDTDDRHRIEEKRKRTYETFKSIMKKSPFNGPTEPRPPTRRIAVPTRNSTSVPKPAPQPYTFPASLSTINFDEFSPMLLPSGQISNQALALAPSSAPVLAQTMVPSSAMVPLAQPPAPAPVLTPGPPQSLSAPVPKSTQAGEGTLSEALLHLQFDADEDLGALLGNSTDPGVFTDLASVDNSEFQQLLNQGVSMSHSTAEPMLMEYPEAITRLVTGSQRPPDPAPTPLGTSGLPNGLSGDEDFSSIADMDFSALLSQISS

Compound: CC[C@H](C)[C@H](NC(=O)[C@H](CCCCN)NC(=O)[C@H](CCC(=O)O)NC(=O)[C@H](CCCCN)NC(=O)[C@H](CO)NC(=O)[C@H](CCCCN)NC(=O)[C@H](CCCNC(=N)N)NC(=O)[C@H](Cc1ccccc1)NC(=O)[C@H](Cc1ccccc1)NC(=O)[C@H](CC(=O)O)NC(=O)CNC(=O)[C@H](CC(C)C)NC(=O)[C@@H](N)CC(C)C)C(=O)NCC(=O)N[C@@H](CCCCN)C(=O)N[C@@H](CCC(=O)O)C(=O)N[C@@H](Cc1ccccc1)C(=O)N[C@@H](CCCCN)C(=O)N[C@@H](CCCNC(=N)N)C(=O)N[C@H](C(=O)N[C@H](C(=O)N[C@@H](CCC(N)=O)C(=O)N[C@@H](CCCNC(=N)N)C(=O)N[C@H](C(=O)N[C@@H](CCCCN)C(=O)N[C@@H](CC(=O)O)C(=O)N[C@@H](Cc1ccccc1)C(=O)N[C@@H](CC(C)C)C(=O)N[C@@H](CCCNC(=N)N)C(=O)N[C@@H](CC(N)=O)C(=O)N[C@@H](CC(C)C)C(=O)N[C@H](C(=O)N1CCC[C@H]1C(=O)N[C@@H](CCCNC(=N)N)C(=O)N[C@H](C(=O)N[C@@H](CCC(=O)O)C(=O)N[C@@H](CO)C(=O)O)[C@@H](C)O)C(C)C)[C@@H](C)CC)C(C)C)[C@@H](C)CC
- Activity: Active
